High-throughput results (PubChem BioAssay)
LEDGF integ inh: blocks HIV-1 LEDGF/p75-dependent DNA integration | TR-FRET IN-LEDGF/p75 DNA integration, Eu/Cy5 | inhibition, % at 3.7 µM | 370,000 tested, 0.64% active | AID 743269;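 active = inhibition above the screen-wide mean plus 3 SD, cut at about 13% in these data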;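 note: signal is the Cy5 over europium emission ratio at 671 and 618 nm; 0% = plate median of compound wells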
ASAP1 GAP inh: inhibitors of human ASAP1 ArfGAP activity | Q9ULH1 | AID 624377 | 360,000 tested, 0.19% active | ASAP1-stimulated ARF1 GTP hydrolysis, GDP FP detection | inhibition, % at 16.5 µM; in the data active = inhibition above about 25%;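 note: 0% = vehicle with enzyme and substrate and 100% = no enzyme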
ARFGAP1 inhibitor: inhibitors of rat ARFGAP1 | 360,000 tested, 0.26% active | inhibition, % at 16.5 µM | Arfgap1-stimulated ARF1 GTP hydrolysis, GDP FP detection | Q62848;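 active = inhibition above a per-plate limit, mean inhibition of low control wells plus 3 SD, cut at about 25% in these data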;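 note: 0% = DMSO wells with enzyme and 100% = wells lacking Arfgap1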
Target sequence (Q62848 1-136 limits assumed): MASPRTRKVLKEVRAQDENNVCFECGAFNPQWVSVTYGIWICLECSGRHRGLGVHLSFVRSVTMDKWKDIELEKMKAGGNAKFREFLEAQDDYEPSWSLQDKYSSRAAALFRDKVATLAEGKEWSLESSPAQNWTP
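system = rat Arfgap1 catalytic domain, aa 1-136 | technique = FP, GDP Alexa 633 tracer displaced from anti-GDP antibody, 620/688 nm | compound = one concentration, 16.5 µM, DMSO 1.26% | medium = HEPES-based buffer, pH 7.5 | timing = compound-enzyme preincubation 20 min, reaction 120 min, detection 60 min, 25 °C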
TDP2 absorb: TDP2 (human) inhibition, absorbance primary screen | 370,000 tested, 0.34% active | O95551 | recombinant TDP2, T5PNP hydrolysis, p-nitrophenol absorbance 415 nm | AID 720702 | inhibition, % at 12.8 µM;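 active = inhibition above the mean of all tested compounds plus 3 SD, set per campaign, cut at about 25% in these data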;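 note: 0% = DMSO with enzyme and 100% = buffer with substrate but no TDP2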
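Read-out basis: percent inhibition. System: recombinant human TDP2. Buffer or medium: Mg2+-containing Tris-HCl buffer, pH 7.5. Repeats: single replicate. Timing: reaction 2 h, 37 °C. Benchmarks: high control without enzyme, low control DMSO plus TDP2. Probe or stimulus: 5 mM T5PNP. Doses: 12.8 µM only. Measured by: epi absorbance of p-nitrophenol freed from T5PNP by hydrolysis.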
CASP6 VEID inh: inhibitors of human caspase-6. P55212. purified caspase-6, Z-VEID-R110 cleavage fluorescence. inhibition, % at 12.5 µM. 350,000 tested, 0.53% active;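 active = mean inhibition across replicates at least about 35%, with every replicate also reaching that limit, limit read from the data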;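 note: 0% = median of neutral control wells and 100% = no fluorescence left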
Target sequence (P55212 24-179 limits assumed): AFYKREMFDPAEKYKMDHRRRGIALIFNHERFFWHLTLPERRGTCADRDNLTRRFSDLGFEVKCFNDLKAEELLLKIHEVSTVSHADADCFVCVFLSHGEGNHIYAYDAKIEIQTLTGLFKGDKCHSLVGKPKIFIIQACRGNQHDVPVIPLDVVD
Target sequence (P55212 194-293 limits assumed): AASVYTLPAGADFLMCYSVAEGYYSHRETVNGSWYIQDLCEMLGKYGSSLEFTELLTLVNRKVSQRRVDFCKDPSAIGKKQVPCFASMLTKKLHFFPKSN
* marks the source's active call; other numbers are inactive results; nt = no result shown; + = active, no number; ! = a repeat was not active. A selection: hits, their analogues and other compounds. The true share with any hit is near 1.3%.

SMILES | LEDGF integ inh | ASAP1 GAP inh | ARFGAP1 inhibitor | TDP2 absorb | CASP6 VEID inh
CSc1ccc(/C=N/NC(=O)c2ccc(-n3cnnn3)cc2)cc1 | 2 | 11 | 0 | 5 | -6
N#Cc1c(/N=C/c2ccc(-c3ccc(C(=O)O)c(Cl)c3)o2)sc2c1CCCC2 | -10 | -18 | -9 | 0 | 28
CN(C)c1cc[n+](CC(=O)c2cccs2)cc1 | -1 | -12 | -2 | 0 | -6
COC(=O)C[C@H]1CC[C@@H]2[C@H](COc3ccc(NC(=O)c4cnccn4)cc3C(=O)N2C)O1 | 1 | nt | nt | -10 | 57*
Cn1cc(C=O)c2cc(S(=O)(=O)N3CCOCC3)ccc21 | 2 | 3 | -1 | 6 | 2
CN(Cc1ccco1)C(=O)CSc1nn2c(=O)c(C(C)(C)C)nnc2s1 | 3 | -2 | 0 | 6 | 43*
O=C(/C=C/c1cccs1)Nc1ccc(N2CCOCC2)c(S(=O)(=O)Nc2cc(Cl)ccc2Cl)c1 | -3 | -5 | 12 | -2 | nt
Cc1nnc(NC(=O)c2sc3ccccc3c2Cl)s1 | -1 | -2 | 1 | 6 | nt
COCc1cc(C)nc(N2CCN(c3ccccc3)CC2)c1C#N | 0 | 0 | -1 | -5 | nt
CCOc1ccc(NC(=O)Nc2ccc3c(c2)CCC3)cc1 | 4 | 12 | 0 | 3 | 0
COc1ccc(NC(=O)c2cccc(C(=O)Nc3ccc(OC)cc3)n2)cc1 | 0 | -1 | 8 | 10 | -1
C[C@H](NC(=O)C[C@H]1C=C[C@@H](NC(=O)C2CCOCC2)[C@H](CO)O1)c1ccccc1 | nt | nt | nt | nt | 7
CCCCn1c(N)c(N(CC(C)C)C(=O)CN2C(=O)C3CCCCC3C2=O)c(=O)[nH]c1=O (stereo unspecified) | 0 | 9 | -9 | -1 | -2
O=C(O)c1[nH]c2ccccc2c1C(c1ccccc1)c1c(C(=O)O)[nH]c2ccccc12 | 6 | -21 | -29 | -1 | 2
COc1cccc(/C=N/n2nnc3c(cnn3-c3ccccc3)c2=O)c1 | -5 | 1 | 5 | 0 | nt
O=S(=O)(Cc1ccccc1Cl)c1ncn[nH]1 | -4 | -7 | -13 | -9 | -1
O=C(NNS(=O)(=O)c1ccc(F)cc1)c1ccccc1F | -6 | -5 | -3 | -1 | 46*
CCNc1nc(-c2cc(C)n(Cc3ccco3)c2C)cs1 | 8 | 12 | 16 | 6 | 51*
CC(=O)C(C(C)=O)c1c(Cl)c(O)c(O)c2c(C(=O)c3ccccc3)coc12 | 51* | -9 | 8 | -17 | nt
C#CCOCCOCCOCCNc1nc(N2CCN(C(=O)CCCCCCCCCCNC(=O)[C@H](CCCCN)n3cc(CCCC(=O)O)nn3)CC2)nc(N2CCN(C(=O)CCCCCCCCCCNC(=O)[C@@H]([C@H](C)O)n3cc(C)nn3)CC2)n1 | nt | nt | nt | nt | 1
CCOc1ccc2nc(/N=C/c3c(C)[nH]n(-c4ccc(C)cc4)c3=O)sc2c1 | 6 | -5 | 4 | 10 | 1
CC1=NN(c2ccc(C(=O)O)c(N)c2)C(=O)C1 | 31* | -7 | 10 | 15 | 26
O=C(NC1CC1)c1c(O)c2ccccc2[nH]c1=O | -1 | 3 | 2 | -3 | 45*
Cc1cc(=O)n2c3c(c4c(cc13)c(CN(C)C)cc(=O)n4C)OC2 | 2 | -2 | -2 | 86* | 99*
CCOc1ccc(NC(=O)CN(C)C(=O)c2cc(C)nc3ccccc23)cc1OCC | 1 | -8 | 2 | 3 | 37*
SMILES | LEDGF integ inh | ASAP1 GAP inh | ARFGAP1 inhibitor | TDP2 absorb | CASP6 VEID inh
O=C1/C(=C/c2cccs2)CCC/C1=C\c1cccs1 | 20* | -2 | -3 | 5 | 0
CCOc1ccc(S(=O)(=O)Nc2cccc(C(=O)N(C)CC(=O)Nc3ccc(OC)cc3)c2)cc1 | 44* | 15 | -7 | 9 | 3
Cc1ccc(/C=C/C(=O)c2ccccc(=O)c2O)c(C)c1 | -1 | 6 | -2 | -12 | 39*
O=C(/C=C/c1ccc([N+](=O)[O-])cc1)N1CCN(S(=O)(=O)c2ccccc2)CC1 | -1 | 9 | 4 | 1 | 3
O=C(CCS(=O)(=O)c1ccc(Br)cc1)NCCC1=CCCCC1 | -2 | 3 | 0 | 7 | 66*
Cc1nc2ccc(NS(=O)(=O)c3c(F)cc(F)cc3Br)cc2s1 | 1 | 4 | 6 | 2 | 40*
O=C(O)CSc1c2c(nc3cc(C(=O)Nc4cccc(C(F)(F)F)c4)ccc13)CCC2 | 7 | -5 | -12 | -10 | 79*
COc1ccc2c3c(n(C)c2c1)[C@@H](CO)N(CC1CC1)CC31CCN(C(=O)CN2CCOCC2)CC1 | nt | nt | nt | nt | -3
Cn1ccsc1=NC(=O)c1ccc([N+](=O)[O-])o1 | 3 | 2 | -10 | 15 | 49*
CCN1C(=O)C(NC(C)=O)c2cc(OC)ccc21 (stereo unspecified) | 4 | -13 | 6 | 11 | nt
CN1CCN(NC(=O)NC2CCCCC2)CC1 | 0 | -3 | -6 | -24 | 41*
O=C(CN1CCN(Cc2ccc3c(c2)OCO3)CC1)Nc1ccc2[nH]c(=O)[nH]c2c1 | -4 | 4 | 8 | -2 | 0
O=C(O)/C=C/C(=O)Nc1ccc(C2(c3ccc(NC(=O)/C=C/C(=O)O)cc3)c3ccccc3-c3ccccc32)cc1 | -3 | 3 | 12 | -1 | 47*
CCCCCCCCCc1conc1C(=O)/C=C/c1ccco1 | 2 | 5 | -3 | 1 | 67*
COc1ccc(Cl)cc1NC(=O)CN(C)C(=O)c1cc(-c2ccncc2)nc2ccccc12 | 16* | 2 | 1 | -3 | -5
Cc1cc(NC(=O)C23CC4CC(C2)CC(n2cnc([N+](=O)[O-])n2)(C4)C3)no1 | 1 | 1 | -2 | -1 | 47*
O=C1NC(=O)C(=Cc2ccco2)S1 | 4 | 10 | 3 | 1 | 49*
O=C(NCCO)c1ccc2nc(-c3ccco3)c(-c3ccco3)nc2c1 | 77* | 1 | -7 | 47* | nt
Cc1cc(Cl)c(OCCOCCN2CCC(C)CC2)c(Br)c1 | 1 | 6 | 16 | 7 | nt
Cc1ccc(NC(=O)CSc2sc3c(O)cc(=O)[nH]c3c2C#N)c(F)c1 | 4 | -14 | 1 | 19 | 29
CCc1ccc([C@@H]2CC=C(C(=O)O)[C@H](c3ccc(C(C)(C)C)cc3)N2S(=O)(=O)c2ccc(C)cc2)cc1 | -1 | -5 | -15 | 0 | 45*
S=C(NCc1cccnc1)Nc1cccc(Cl)c1 | 1 | -1 | -1 | 1 | -3
N#Cc1c(/N=C/c2ccc(-c3ccccc3C(=O)O)o2)sc2c1CCCC2 | 0 | -1 | 1 | 1 | 57*
